OX1R antag-1 = antagonists of human orexin 1 receptor; O43613; CHO/OX1R cells, Fluo-8 calcium fluorescence, orexin A; inhibition, % at 5 µM; 330,000 tested, 0.43% active; AID 434989;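 active = inhibition above its plate's threshold, mean inhibition of all tested compounds on the plate plus 3 SD, cut at about 37% in these data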;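 also: 0% = orexin A challenge wells and 100% = SB-334867-A antagonist wells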
Target sequence (O43613 whole entry, looked up): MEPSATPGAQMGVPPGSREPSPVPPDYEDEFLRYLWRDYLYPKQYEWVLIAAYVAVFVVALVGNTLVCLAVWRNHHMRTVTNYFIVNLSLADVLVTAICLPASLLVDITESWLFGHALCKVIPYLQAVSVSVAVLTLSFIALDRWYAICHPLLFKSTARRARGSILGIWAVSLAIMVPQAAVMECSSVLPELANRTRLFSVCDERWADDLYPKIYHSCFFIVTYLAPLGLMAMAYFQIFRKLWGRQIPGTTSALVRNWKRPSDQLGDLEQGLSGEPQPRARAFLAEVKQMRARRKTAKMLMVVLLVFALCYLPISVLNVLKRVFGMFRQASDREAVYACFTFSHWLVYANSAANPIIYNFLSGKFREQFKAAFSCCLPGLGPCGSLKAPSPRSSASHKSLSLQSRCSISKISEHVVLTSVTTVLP
M1 ag parental = M1 agonist counterscreen hit in parental CHO-K1 cells; Fluo-8 calcium fluorescence; scaled to maximal ATP response, vehicle zero; 360,000 tested, 0.48% active; activation, % at 3 µM; in the data active = activation above about 15%;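 also: untransfected CHO-K1 host cells lacking M1 receptor as counterscreen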
CHO-K1 Ca antag = M1 antagonist counterscreen hit in parental CHO-K1 cells; 360,000 tested, 0.6% active; ATP-induced calcium, Fluo-8 fluorescence; AID 602250; inhibition, % at 3 µM;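 active = inhibition above a per-plate cutoff, the plate's mean sample inhibition plus 3 SD, cut at about 24% in these data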;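 also: 0% = DMSO plus EC80 ATP and 100% = DMSO alone without ATP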
OX1R antag-2 = antagonists of human orexin 1 receptor (OX1R); O43613; OX1R-expressing cells, FRET antagonist read-out; inhibition, % at 6.6 µM; 330,000 tested, 1.8% active; in the data active = inhibition mostly above about 38%, no sharp cut-off; inactive = mostly below about 40%;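 also: 0% = agonist challenge alone and 100% = reference antagonist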
CHO parental Ca = signal in parental CHO cells, OX1R antagonist counter-screen | 330,000 tested, 0.63% active | parental CHO-K1, ATP-induced calcium, Fluo-8 fluorescence | inhibition, % at 5.6 µM;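 active = inhibition above that plate's mean sample inhibition plus 3 SD, cut at about 26% in these data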;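 also: 0% = ATP-challenged DMSO wells and 100% = DMSO wells without ATP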
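test system = CHO parental line | reagent = ATP stimulus | measured by = intracellular calcium via Fluo-8 no-wash fluorescent dye | control set = ATP and no-ATP DMSO wells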
CHO-K1 Ca PAM = nonselective activator or artifact in parental CHO-K1 calcium assay. ATP EC20, Fluo-8 calcium fluorescence; 0% at ATP EC20, 100% at ATP max. activation, % at 3 µM. 360,000 tested, 0.02% active;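 active = activation above the run cutoff, the mean activation of all test compounds plus 3 SD, cut at about 40% in these data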;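 also: peak over basal fluorescence ratio in a 140 s read after ATP addition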
An asterisk follows results filed as active; / = not tested or not shown. Hits are enriched below; roughly 2.9% of the tested compounds scored in any of these assays.

SMILES | OX1R antag-1 | M1 ag parental | CHO-K1 Ca antag | OX1R antag-2 | CHO parental Ca | CHO-K1 Ca PAM
COc1ccc(C2C(C(C)=O)=C(O)C(=O)N2c2nccs2)c(OC)c1 (centres undefined) | -2 | 1 | -3 | 22 | 2 | 20
CCN(C(=O)COc1cc(=O)n(CC)c2ccccc12)c1cccc(Cl)c1 | -31 | 4 | 2 | 47* | -12 | 2
Cc1ccc(NC(=O)C2C(c3ccccc3)C2(Cl)Cl)c(C)c1 (centres undefined) | 10 | 1 | -12 | 77* | 7 | 17
Cc1ccc(S(=O)(=O)N2CCN(C(=O)COC(=O)c3ccc(O)cc3)CC2)c(C)c1 | -22 | 1 | 27* | 7 | -17 | -20
COC(=O)c1ccccc1COc1cccn2c(N(C)Cc3cccs3)c(C)nc12 | / | 9 | 6 | / | / | -8
Cc1ccc(CN=c2c([N+](=O)[O-])nn(-c3ccc(Cl)cc3)n2O)cc1 | -4 | 0 | -12 | 23 | -6 | 13
CCCN1C(=O)/C(=C/c2ccc(OCC(=O)OCC)cc2)NC1=S | / | 11 | -11 | / | / | 21
CC1CN(S(=O)(=O)c2cc(C(=O)NCCCN3CCCC3=O)ccc2Cl)CC(C)O1 (centres undefined) | -15 | 0 | 4 | 4 | -8 | -18
CC(=O)c1ccc(OCc2cc(C(=O)NCCn3nc(C)cc3C)no2)cc1 | -19 | 5 | -8 | 22 | -21 | -9
CC(=O)c1cccc(NS(=O)(=O)c2ccc(-c3cnc(C4CC4)o3)cc2)c1 | 13 | 16* | 12 | 36 | 50* | 1
COC(=O)CCN(C(=O)c1ccc([N+](=O)[O-])cc1)c1ccccn1 | -71 | 1 | -9 | 34 | -35 | -2
CC(O)(c1cccnc1)c1nc(-c2cccc3cccnc23)cs1 (centres undefined) | / | 0 | -7 | / | / | 5
Cc1[nH]c2ccccc2c1/C=C/c1cc[n+](C)cc1 | / | 2 | -6 | / | / | 19
O=C(O)c1ccccc1C(=O)Nc1ccc(S(=O)(=O)Nc2ccc(F)cc2)cc1 | 1 | 1 | 8 | -3 | 3 | -6
CCOCCCn1c(=N)c(C(=O)NCc2ccc3c(c2)OCO3)cc2c(=O)n3cccc(C)c3nc21 | -28 | 0 | -18 | 42* | -24 | 17
CCOC(=O)c1cn(Cc2ccccc2)c(C(=O)OC(C)(C)C)c1O | -28 | 44* | 0 | 30 | -24 | -19
CC(=O)Nc1ccc(Nc2cc(N3CCOCC3)c3nonc3c2[N+](=O)[O-])cc1 | -9 | 0 | 3 | 32 | -9 | -2
CC(C)OC(=O)c1c2c(n3ccccc13)C(=O)c1ccccc1C2=O | 23 | 18* | 4 | 8 | 16 | 14
Nc1nc(N)c(N=O)c(OCC2CCCCC2)n1 | -22 | 0 | -1 | 40* | -21 | 12
CC(C)CNC(=S)N1CCN(c2nc3ccccc3s2)CC1 | 11 | 12 | -1 | 14 | 72* | 4
O=S(=O)(CCc1nc2ccccc2o1)c1ccc2ccccc2c1 | 2 | 1 | -1 | 45* | -12 | 18
CCCCNc1c(CC(C)C)nc2nc(C)cc(C)n12 | / | -1 | 25* | / | / | -9
Cc1cc(-c2cccc([N+](=O)[O-])c2)nc2ccccc12 | -8 | 4 | -1 | 69* | -6 | 14
O=C(O)CCCC(=O)Nc1cccc([N+](=O)[O-])c1 | -8 | 0 | -11 | 19 | -11 | 15
CCOc1cc(CNCCSc2nnnn2C)cc(Br)c1OCc1ccccc1 | 51* | 1 | 17 | 11 | 66* | -7
SMILES | OX1R antag-1 | M1 ag parental | CHO-K1 Ca antag | OX1R antag-2 | CHO parental Ca | CHO-K1 Ca PAM
O=[N+]([O-])c1cc([N+](=O)[O-])c2c(=Nc3ccccc3)n(-c3ccccc3)n(O)c2c1 | -8 | 2 | -15 | 15 | -15 | 22
CC(=O)c1ccc(N2CCN(C(=O)c3nn(C)c4c3CS(=O)(=O)c3ccccc3-4)CC2)cc1 | -33 | 16* | -2 | 13 | -26 | -11
COc1cc(OC)cc(C(=O)NCC(=O)OCc2cc(=O)oc3cc(OC)ccc23)c1 | -25 | 18* | 3 | 5 | -11 | 15
N#C/C(=C/c1ccc(N2CCOCC2)o1)c1nc2ccccc2[nH]1 | 2 | 19* | 15 | 5 | 8 | -10
CCOc1ccc(NS(=O)(=O)c2ccc(NC(=S)NC(C)=O)cc2)cc1 | 6 | 22* | 3 | 10 | -4 | 21
O=C(Nc1ccccc1)Nc1nc(-c2ccccc2)cs1 | 21 | 9 | 23 | 4 | 6 | -7
CCOC(=O)C(=O)N(C)c1c(CC)nc2c(OCc3cccc(Cl)c3)cccn12 | / | 0 | -7 | / | / | 10
CC(=O)Nc1cccc(NC(=O)CSc2ncc(-c3ccc(Cl)cc3)n2Cc2ccco2)c1 | 73* | 8 | 12 | 82* | 61* | 1
O=C(Nc1cccc2ccccc12)/C(=C\c1cccc([N+](=O)[O-])c1)NC(=O)c1cccs1 | 19 | 3 | 0 | 56* | -8 | 10
CN(C)C(/C=C/Nc1cccc([N+](=O)[O-])c1)=C(C#N)C#N | 5 | 1 | 0 | 50* | -6 | 11
Cc1cc(NC(=O)c2cc(-c3ccc(OC(C)C)cc3)nc3ccccc23)no1 | -32 | 1 | -17 | 13 | -14 | 15
COc1ccc(N2CCN(S(=O)(=O)CC34CCC(CC3=O)C4(C)C)CC2)cc1 (centres undefined) | -3 | 1 | 16 | 10 | -14 | -21
c1ccc(-c2cc3nccc(-c4ccccn4)n3n2)cc1 | -5 | 0 | 0 | 48* | 0 | 16
CCn1cc(S(=O)(=O)Nc2cc(C(=O)OC)ccc2C)cn1 | -5 | 0 | -3 | 2 | -11 | 8
COc1cc(C2=NOC(C(=O)Nc3ccc4c(c3)OCO4)C2)cc(OC)c1OC (centres undefined) | / | 18* | 4 | / | / | -7
COc1cc(CN2CC(=O)N(c3cccc(Cl)c3C)C2=S)cc(OC)c1OC | 13 | 23* | 6 | 27 | -7 | 3
CCC(=O)N1CCCC(C(=O)NS(=O)(=O)c2cc(C)c(Cl)cc2C)CC1 (centres undefined) | / | 0 | -7 | / | / | 2
Cc1nc2nc(C)n(CCN3CCOCC3)c(=O)c2c(-c2cccc([N+](=O)[O-])c2)c1C(=O)CCCCCCCCCCN1CCC(c2ccccc2)(c2ccccc2)CC1 | / | 6 | 9 | / | / | 12
CSc1ccccc1C(=O)N1CCc2ccc(NC(=O)c3ccccn3)cc2C1 | / | 6 | 25* | / | / | -16
CC1(c2ccc(OC(F)F)cc2)NC(=O)N(CC(=O)Nc2ccc(OC(F)F)cc2)C1=O (centres undefined) | 53* | 33* | 28* | -5 | 36* | 8
COc1cccc(-c2cnc(C(O)c3ccc(C)cc3C)[nH]2)c1 (centres undefined) | / | 3 | -14 | / | / | 22
Cc1ccc2c(c1)c1nc3ccccc3nc1n2CCN1CCOCC1 | -12 | 1 | -3 | 36 | -4 | 8
